# Compound activity: PubChem BioAssay, The Scripps Research Institute Molecular Screening Center
# LEDGF integ inh – blocks HIV-1 LEDGF/p75-dependent DNA integration | TR-FRET IN-LEDGF/p75 DNA integration, Eu/Cy5 | inhibition, % at 3.7 µM | 370,000 tested, 0.64% active | AID 743269;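 active means inhibition above the screen-wide mean plus 3 SD, cut at about 13% in these data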;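 further: signal is the Cy5 over europium emission ratio at 671 and 618 nm; 0% = plate median of compound wells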
# TDP2 absorb – blocks human TDP2 phosphodiesterase activity; O95551; recombinant TDP2, T5PNP hydrolysis, p-nitrophenol absorbance 415 nm; inhibition, % at 12.8 µM; 370,000 tested, 0.34% active; AID 720702;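 active means inhibition above the mean of all tested compounds plus 3 SD, set per campaign, cut at about 25% in these data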;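 further: 0% = DMSO with enzyme and 100% = buffer with substrate but no TDP2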
# Target sequence (O95551 whole entry, looked up): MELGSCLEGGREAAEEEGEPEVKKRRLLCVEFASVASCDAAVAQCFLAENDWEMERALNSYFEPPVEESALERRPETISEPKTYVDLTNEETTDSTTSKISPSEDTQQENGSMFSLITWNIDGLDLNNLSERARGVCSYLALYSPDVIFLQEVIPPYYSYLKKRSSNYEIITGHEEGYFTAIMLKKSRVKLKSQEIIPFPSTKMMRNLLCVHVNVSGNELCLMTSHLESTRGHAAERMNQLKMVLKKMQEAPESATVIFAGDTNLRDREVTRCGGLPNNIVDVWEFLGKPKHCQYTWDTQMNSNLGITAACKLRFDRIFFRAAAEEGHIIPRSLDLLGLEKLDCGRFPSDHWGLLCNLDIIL
#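 test system = human TDP2 enzyme | input = TDP2 enzyme at 120 nM final | medium = 50 mM Tris-HCl pH 7.5 with Mg2+, KCl, DTT, BSA | also added = T5PNP substrate, 5 mM | times = 2 h at 37 °C | technique = epi absorbance | benchmarks = high control without enzyme, low control DMSO plus TDP2 | replication = each compound tested once, singlicate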
# MBD2 DNA inh – inhibitors of human MBD2 binding to methylated oligonucleotide; inhibition, % at 4.4 µM; TR-FRET; 370,000 tested, 0.31% active; Q9UBB5; in the data active means inhibition above about 13%
# UHRF1 MBD2 ctr – UHRF1 methyl-DNA binding inhibition; 370,000 tested, 0.75% active; UHRF1 binding to methylated oligo, TR-FRET; inhibition, % at 4.4 µM; in the data active means inhibition above about 21%;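 further: UHRF1 SRA domain binding a hemimethylated CpG hairpin DNA probe; 0% = median of test compound wells and 100% = reference inhibitor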
# IN multimer act – HIV-1 integrase multimerization activation, counter-screen | 2,000 tested, 17% active | shares compounds with LEDGF integ inh | activation, % at 7.7 µM | TR-FRET HIV-1 integrase multimerization, biochemical; in the data active means activation above about 8.9%
# TRFRET interf – counter-screen for LEDGF/p75 integration inhibitors: TR-FRET optical interference | shares compounds with LEDGF integ inh | TR-FRET optical interference counterscreen, HIV-1 IN multimerization | inhibition, % at 7.7 µM | 2,000 tested, under 10 active | AID 1053135;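 active means inhibition above the mean over all tested compounds plus 3 SD, which no compound reached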;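 further: 0% = integrase with antibodies and DMSO and 100% = antibodies without integrase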
# LEDGF integ conf – LEDGF/p75-dependent HIV-1 integration inhibition, confirmation | shares compounds with LEDGF integ inh | TR-FRET LEDGF/p75-dependent HIV-1 integration, biochemical | inhibition, % at 3.7 µM | 2,000 tested, 36% active; in the data active means inhibition above about 14%
# * hit, by the source's call; . = no result given. Compounds with a hit are over-represented: about 1.6% of the library has one in this group of screens.
SMILES,LEDGF integ inh,TDP2 absorb,MBD2 DNA inh,UHRF1 MBD2 ctr,IN multimer act,TRFRET interf,LEDGF integ conf
CCCCS(=O)(=O)N1CCCc2nc(-c3ccc(Br)cc3)ccc21,2,-1,0,0,.,.,.
O=C(Cn1c(=O)c2cccn2c2cccnc21)NCCCN1CCN(c2ccc(Cl)cc2)CC1,4,6,-1,1,.,.,.
CCn1cnc2c(cnn2-c2ccccc2)c1=O,0,0,2,-1,.,.,.
Cn1nc(C(C)(C)C)cc1C(=O)NCC1CCN(C(=O)C(=O)c2cc3ccccc3o2)CC1,0,1,-1,-4,.,.,.
CCN(CC)c1cc(Oc2ccccc2)ncn1,47*,5,-3,1,1,-5,-6
CC1(OC(=O)c2ccc(Cl)nc2)C(=O)C=C2C=C3CCCN3C=C2C1=O (configuration not stated),18*,11,-1,13,8,-42,42*
Nc1[nH]c(C(=O)c2ccc(Br)cc2)c(-c2c(F)cccc2F)c1C(=O)NCCc1c[nH]c2ccccc12,0,6,1,0,.,.,.
O=C1OC(c2cccs2)=N/C1=C/c1ccc(-c2cccc(C(=O)O)c2)o1,29*,5,8,44*,9.5*,-48,15*
COc1ccc(OC)c(S(=O)(=O)N(C)CC(=O)Nc2ccccc2OC)c1,2,1,2,1,.,.,.
CC1CCCC(NC(=O)COC(=O)c2ccccc2[N+](=O)[O-])C1C (configuration not stated),7,-3,0,1,.,.,.
O=C(c1ccc(Br)cc1)N1CCCc2ccccc21,6,-8,2,1,.,.,.
CCOC(=O)C1CCCN(C(=O)c2cc(-c3ccncc3)nc3ccccc23)C1 (configuration not stated),3,-2,-1,1,.,.,.
O=C(/C=C/c1ccco1)Nc1ccccc1C(=O)Nc1cccc(C(=O)O)c1,25*,-9,5,20,4,-21,19*
CSc1nc(NCCOCCO)c2sc3nc(-c4ccco4)c4c(c3c2n1)CCC4,26*,-10,9,29*,0,2,15*
O=C(NC(Cc1ccccc1)C(=O)O)/C(=C\c1ccco1)NC(=O)c1ccccc1 (configuration not stated),7,-2,-3,0,.,.,.
Cc1ccc(S(=O)(=O)N2CCOCC2)cc1NC(=O)Cn1nnc(-c2ccccc2)n1,1,5,2,0,.,.,.
Nc1n[nH]c(CCCO)n1,25*,6,1,0,-1,3,-4
C(=C\c1ccc2nncn2c1)/c1ccccc1,14*,3,1,-3,-4,15,13
Cn1c(CN2CCOCC2)nnc1SCC(=O)Nc1cccc(C(F)(F)F)c1,-1,13,0,0,.,.,.
COC(=O)c1cc2c(c3c4cc(OC)ccc4n(C(=O)c4ccccc4)c13)C(=O)N(C1CCCCC1)C2,1,6,-4,-2,.,.,.
O=C(c1cccs1)C1CCN(c2ncnc3sccc23)CC1,3,2,-1,-4,.,.,.
COc1ccc(N(C(=O)c2ccccc2)S(=O)(=O)c2cccs2)cc1,-2,-3,-4,-2,.,.,.
Cc1noc(/C=C/N(C)C)c1S(=O)(=O)N1CCCC(C(=O)Nc2ccc3c(c2)OCO3)C1 (configuration not stated),15*,-10,1,0,-1,6,-4
COc1cccc(NC(=O)c2cc(OC)c(OC)c(OC)c2Br)c1,14*,11,4,-1,1,-4,2
COC/C=C/C1=CC2=CC(=O)C(C)(OC(=O)c3cnc4ccccc4n3)C(=O)C2=CN1Cc1ccccc1 (configuration not stated),15*,5,-7,-3,4,-14,11
SMILES,LEDGF integ inh,TDP2 absorb,MBD2 DNA inh,UHRF1 MBD2 ctr,IN multimer act,TRFRET interf,LEDGF integ conf
CC(O)CNCc1cccc2ccccc12 (configuration not stated),5,8,6,18,.,.,.
O=C1/C(=C/c2ccco2)SC(=S)N1C1CCS(=O)(=O)C1 (configuration not stated),48*,-10,10,32*,1,-4,27*
N#CCC[C@@H]1CC[C@]2(CCCN(C(=O)c3cccnc3)C2)O1,0,9,-3,-1,.,.,.
Cc1ccc(NC(=O)[C@@H]2CCCN2S(=O)(=O)c2cccc3cccnc23)c(C)c1,3,1,-3,1,.,.,.
COc1ccc(C(CNCC(O)COc2c(C)ccc(C)c2C)N(C)C)cc1 (configuration not stated),14*,-5,-6,-3,0,2,3
CCOC(=O)[C@]12CCCCC/C=C\1N(Cc1ccc(OC)cc1)C(=O)[C@H]2CC(=O)NCCc1ccccc1OC,0,9,-1,0,.,.,.
Cc1ccc(S(=O)(=O)N2CCCC2)cc1C(=O)N1CCN(Cc2ccccc2)CC1,22*,-2,2,-1,0,2,0
COc1cc(OC)cc(C(=O)NCC2CCN(C(=O)C(=O)c3cccs3)CC2)c1,0,-4,5,3,.,.,.
CCCCCCCCN1C(=O)[C@@H](CC(=O)N2CCCC2)C[C@@]2(C(=O)OC)C1=C[C@H](COCc1ccccc1)O[C@@H]2C,1,-1,2,-1,.,.,.
Cc1ccnc(NS(=O)(=O)c2ccc(NC(=O)c3ccccc3F)cc2)n1,25*,5,-6,4,1,-2,-3
Cn1c(=O)c2c(ncn2CC(=O)O)n(C)c1=O,-1,-17,-6,0,.,.,.
O=Cc1ccc(/C=C2\c3ccccc3C(=O)N2c2ccccc2)o1,38*,3,-5,7,2,-10,20*
O=S(=O)(c1ccccc1Br)N(Cc1cn(Cc2ccccc2)nn1)C1CC1,-1,3,5,0,.,.,.
Cc1c(C(=O)Nc2cccc(Cl)c2)c2ccccn2c1CCc1ccncc1,0,1,0,-1,.,.,.
c1coc(CSSCc2ccco2)c1,46*,-3,32*,83*,0,-2,11
CN1C(=O)c2cc(NC(=O)C3CCCCC3)ccc2OC[C@H]2O[C@@H](CC(=O)NC3CCCC3)CC[C@H]21,0,3,-5,-1,.,.,.
Oc1ccc(NCc2cccc(OCc3ccccc3)c2)cc1,16*,8,-8,-1,8.9*,-45,41*
CC(O)(c1ccccc1)c1nc(-c2cccc(C(=O)O)c2)cs1 (configuration not stated),0,-9,5,11,.,.,.
COCCNC(=O)C1(S(=O)(=O)c2ccccc2)CC=CC1,24*,-13,-6,0,0,0,0
Clc1ccc2nc(CN3CCCCCC3)cn2c1,2,-1,0,0,.,.,.
